Active and inactive are the calls of the source. The calls are words filed in the database; no cut-off is given here.
Legend:
[1] = system: SW480; assay: Antiproliferative activity against human SW480 cells assessed as inhibition of S phase after 48 hrs by MTT assay; assay type: functional, cell-based; details: SW480, 48 h
Procedure, shortened: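 Cells grown in DMEM with 3 mM HEPES and 10% Serum Supreme at 37 °C, 5% CO2. Proliferation read by MTT assay 48 h after drug addition; IC50 given as mean of two separate determinations, each in duplicate.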

[2] = system: HeLa; assay: Cell cycle arrest in human HeLa cells assessed as accumulation at G2/M phase at 2 uM treated 6 hr and measured 12 hr post double thymidine-synchrony release using propidium iodide staining by FACS analysis (reference value: 17 %); assay type: functional
Procedure, shortened: (§1)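 Cells harvested at set times post-release, fixed in 70% ethanol, stained with 5 μg/ml propidium iodide plus 0.5 mg/ml RNase A, and analysed by flow cytometry. Cell-cycle phase fractions calculated by ModFit.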

[3] = system: HeLa; assay: Cell cycle arrest in human HeLa cells assessed as accumulation at G1 phase at 2 uM treated 6 hr and measured 8 hr post double thymidine-synchrony release using propidium iodide staining by FACS analysis (reference value: 6 %); assay type: functional
[4] = system: HeLa; assay: Cell cycle arrest in Rb-deficient human HeLa cells assessed as accumulation at G2/M phase at 2 uM after 24 hrs by FACS analysis; assay type: functional
Procedure, shortened: (§2)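 Ethanol-fixed cells stained with propidium iodide/RNase A, DNA content read by FACS, phase and sub-diploid fractions calculated with ModFit.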

[5] = system: HeLa; assay: Cell cycle arrest at G2 phase in human HeLa cells assessed as increase in Wee1 level at 2 uM treated at early S phase measured after 8-14 hr post-synchrony release by immunoblot method; assay type: functional, cell-based
[6] = system: HeLa; assay: Induction of abberent mitosis in human HeLa cells expressing GFP-H2B assessed as micronuclei formation during interphase at 2 uM treated 1 hr and measured 24 hr post thymidine-synchrony release by time-lapse microscopy (reference value: 10%); assay type: functional
[7] = system: HeLa; assay: Cell cycle arrest in Rb-deficient human HeLa cells assessed as accumulation at S phase at 2 uM after 24 hrs by FACS analysis; assay type: functional; procedure, shortened: as §2
[8] = system: HeLa; assay: Decrease in survivin mRNA expression in human HeLa cells at 2 uM measured 8 to 14 hr post thymidine-synchrony release by RT-PCR analysis; assay type: functional, cell-based
Procedure, shortened: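 Survivin mRNA measured by real-time Taqman RT-PCR on TRIzol-extracted RNA from synchronized, treated HeLa samples, with β-actin as reference. Reaction used 600 nM each primer and 200 nM probe. Cycling: 50 °C for 2 min, 95 °C for 10 min, then 40 cycles of 95 °C for 15 s and 60 °C for 1 min. Values are the average of triplicate determinations.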

[9] = system: MDA-MB-453; assay: Toxicity in human MDA-MB-453 cells at 8 uM by MTT assay; assay type: cell-based; details: mda-mb-453, 8 µM
[10] = Cell cycle arrest in human SK-MEL-13 cells assessed as effect on G2/M phase progression at 2 uM treated 6 hr post double hydroxyurea-synchrony release using propidium iodide staining by FACS analysis; assay type: functional, cell-based
[11] = system: HCT-116; assay: Cell cycle arrest in Rb-competent human HCT116 cells assessed as accumulation at S phase at 3 times IC90 after 24 hrs using BrdUrd staining by FACS analysis (Rvb =38 %); assay type: functional
[12] = system: A2058; assay: Cell cycle arrest in human A2058 cells assessed as accumulation at G2/M phase at 2 uM treated 1 hr and measured 8 hr post double hydroxyurea-synchrony release using propidium iodide staining by FACS analysis (reference value: 48 %); assay type: functional
[13] = Cell cycle arrest in human SK-MEL-13 cells assessed as accumulation at S phase at 2 uM treated 1 hr and measured 10 hr post double hydroxyurea-synchrony release using propidium iodide staining by FACS analysis (reference value: 16 %); assay type: functional, cell-based
Procedure, shortened: (§3)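 SK-Mel-13 cells synchronized with 2 mM hydroxyurea, then treated with 2 μM CDK4 inhibitor or left untreated 1 h after release. Harvested at indicated times post-release, ethanol-fixed, propidium iodide/RNase stained, and DNA content read by FACS. Proportions of G1, S and G2/M cells derived with ModFit.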

[14] = system: HeLa; assay: Induction of abberent mitosis in human HeLa cells expressing GFP-H2B assessed as low survivin staining cells at 2 uM by immunofluorescence method (reference value: 9%); assay type: functional
[15] = system: HeLa; assay: Decrease in survivin protein expression in human HeLa cells at 2 uM measured 14 hr post thymidine-synchrony release by immunoblot analysis; assay type: functional, cell-based
Procedure, shortened: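 Synchronized HeLa cells given 2 μM CDK4 inhibitor in early S phase and harvested at set times post-release. Lysed in supplemented NETN buffer on ice for 20 min. Lysates run on SDS-PAGE and immunoblotted for survivin, borealin and other chromosomal passenger proteins, with ECL detection. Cyclin D3 served as loading control.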

[16] = system: HeLa; assay: Cell cycle arrest in human HeLa cells transfected with cyclin D3 siRNA assessed as delay in progression into mitosis at 2 uM measured after 8 to 20 hr post hydroxyurea-synchrony release by time-lapse microscopy; assay type: functional, cell-based
Procedure, shortened: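 HeLa cells transfected with 20 nM cyclin D3 siRNA number 1 or scrambled siRNA, then synchronized by overnight 2 mM hydroxyurea block and released. Treated with CDK4 inhibitor, siRNA, or both; entry into mitosis followed by time-lapse microscopy.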

[17] = system: SW480; assay: Toxicity in human SW480 cells at 8 uM by MTT assay; assay type: cell-based; details: sw480, 8 µM
[18] = Cell cycle arrest in Rb-competent human SK-MEL-13 cells assessed as accumulation at G2/M phase at 2 uM after 24 hrs by FACS analysis; assay type: functional; procedure, shortened: as §2
[19] = Cell cycle arrest in human SK-MEL-13 cells assessed as accumulation at S phase at 2 uM treated 1 hr and measured 12 hr post double hydroxyurea-synchrony release using propidium iodide staining by FACS analysis (reference value: 10 %); assay type: functional, cell-based; procedure, shortened: as §3
[20] = Inhibition of p38 MAPK using fluorescent substrate by IMAP assay
Procedure, shortened: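 Run in-house using IMAP: phosphorylated fluorescent peptide substrate binds preferentially to immobilized metal beads, which quantifies kinase activity. ATP at 3× the Km of each enzyme.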

[21] = system: HeLa; assay: Cell cycle arrest in human HeLa cells assessed as accumulation at S phase at 2 uM treated 2 hr and measured 8 hr post double thymidine-synchrony release using propidium iodide staining by FACS analysis (reference value: 8 %); assay type: functional; procedure, shortened: as §1
[22] = system: HeLa; assay: Cell cycle arrest in human HeLa cells assessed as accumulation at G2/M phase at 2 uM treated 2 hr and measured 8 hr post double thymidine-synchrony release using propidium iodide staining by FACS analysis (reference value: 86 %); assay type: functional; procedure, shortened: as §1
[23] = system: NCI-H460; assay: Toxicity in human H460a cells at IC50 after 3 days by MTT assay; assay type: cell-based; details: nci-h460, 72 h
[24] = system: HeLa; assay: Cell cycle arrest in human HeLa cells assessed as delay in progression into mitosis at 2 uM measured after 8 to 20 hr post hydroxyurea-synchrony release by time-lapse microscopy; assay type: functional, cell-based
[25] = system: HeLa; assay: Cell cycle arrest in human HeLa cells assessed as accumulation at G1 phase at 2 uM treated 4 hr and measured 8 hr post double thymidine-synchrony release using propidium iodide staining by FACS analysis (reference value: 6 %); assay type: functional
[26] = system: A2058; assay: Cell cycle arrest in human A2058 cells assessed as accumulation at G2/M phase at 2 uM treated 1 hr and measured 12 hr post double hydroxyurea-synchrony release using propidium iodide staining by FACS analysis (reference value: 39 %); assay type: functional

Row | SMILES | IC50 [1] | Activity [2] | Activity [3] | Activity [4] | Activity [5] | Activity [6] | Activity [7] | Activity [8] | Activity [9] | Activity [10] | Activity [11] | Activity [12] | Activity [13] | Activity [14] | Activity [15] | Activity [16] | Activity [17] | Activity [18] | Activity [19] | IC50 [20] | also measured
1 | CN1CCN(c2ccc(Nc3nc(N)c(C(=O)c4ccc5c(c4)OCCO5)s3)cc2)CC1 | 3.67 µM | 25% | 7% | 14% | Active | 30% | 27% | Active | Toxic | inactive | 4% | 69% | 14% | 18% | Active | Active | Toxic | 19% | 10% | 29 µM | Activity [21]: 9%; Activity [22]: 84%; Activity [23]: Toxic; Activity [24]: Active; Activity [25]: 5%; Activity [26]: 60%
2 | COc1cccc(C(=O)c2sc(Nc3ccc(N4CCN(C(C)C)CC4)cc3)nc2N)c1 | 1.06 µM | 25% | 7% | 14% | Active | 30% | 27% | Active | Toxic | inactive | 4% | 69% | 14% | 18% | Active | Active | Toxic | 19% | 10% | > 100 µM | Activity [21]: 9%; Activity [22]: 84%; Activity [23]: Toxic; Activity [24]: Active; Activity [25]: 5%; Activity [26]: 60%

Source: ChEMBL document CHEMBL1955770, “Inhibition of S/G2 phase CDK4 reduces mitotic fidelity” (J Biol Chem, 2006)
